Measurements reported in ChEMBL document CHEMBL2010649, “Metacridamides A and B, macrocycles from conidia of the entomopathogenic fungus Metarhizium acridum” (J Nat Prod, 2012).
pIC50: −log10 of the molar value. The source made the active and inactive calls. No cut-off for these calls is given here.

Experiments:
MCF7 [1] = assay: Cytotoxicity against human MCF7 cells at 100 uM after 72 hrs by XTT assay; type: functional, cell-based
Caco-2 [2] = assay: Cytotoxicity against human Caco2 cells at 100 uM after 72 hrs by XTT assay; type: functional, cell-based
[3] = Cytotoxicity against human HepG2/C3A cells after 72 hrs by XTT assay; type: functional, cell-based
In short: (§1)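 Cell viability measured by XTT cell proliferation kit (XTT Cell Proliferation Kit II) on Caco-2, MCF-7 and HepG2/C3A lines; IC50 values derived.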

Colletotrichum acutatum = assay: Antimicrobial activity against Colletotrichum acutatum at 100 ug/disk measured every 24 hrs for 4 days by disk diffusion assay; type: functional, organism-based
In short: (§2)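 Fungi grown on potato dextrose agar. Plates spread with 0.6 mL conidial suspension (ca. 1×10^6 conidia/mL H₂O) and dried 1 h. Sample applied in 10 μL MeOH to 7-mm paper disks, air-dried 1 h, placed on plates. Zones of inhibition read every 24 h for 4 days. Filipin 10 μg/disk positive control; MeOH 10 μL/disk negative control.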

Botrytis cinerea = assay: Antimicrobial activity against Botrytis cinerea at 100 ug/disk measured every 24 hrs for 4 days by disk diffusion assay; type: functional, organism-based; in short: as §2
Aedes aegypti = assay: Insecticidal activity against Aedes aegypti larvae at 100 ug/ml; type: functional, organism-based
Beauveria bassiana = assay: Antimicrobial activity against Beauveria bassiana ARSF 8354 at 100 ug/disk measured every 24 hrs for 4 days by disk diffusion assay; type: functional; in short: as §2
Caco-2 [4] = assay: Cytotoxicity against human Caco2 cells after 72 hrs by XTT assay; type: functional, cell-based; conditions: Caco-2, 72 h; in short: as §1
Bacillus cereus = assay: Antimicrobial activity against Bacillus cereus at 100 ug/disk measured every 24 hrs for 4 days by disk diffusion assay; type: functional, organism-based
In short: (§3)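 Bacteria grown on nutrient agar. Plates spread with 0.6 mL of a 24 h nutrient-broth culture and dried 1 h. Sample applied in 10 μL MeOH to 7-mm paper disks, air-dried 1 h, placed on plates. Zones of inhibition read every 24 h for 4 days. Tetracycline 10 μg/disk positive control; MeOH 10 μL/disk negative control.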

Drosophila melanogaster = assay: Insecticidal activity against Drosophila melanogaster at 100 ug; type: functional, organism-based
MCF7 [5] = assay: Cytotoxicity against human MCF7 cells after 72 hrs by XTT assay; type: functional, cell-based; conditions: MCF7, 72 h; in short: as §1
Escherichia coli = assay: Antimicrobial activity against Escherichia coli at 100 ug/disk measured every 24 hrs for 4 days by disk diffusion assay; type: functional, organism-based; in short: as §3

| Compound | Activity (MCF7 [1]) | Activity (Caco-2 [2]) | pIC50 [3] | inhibition zone (IZ) (Colletotrichum acutatum) | inhibition zone (IZ) (Botrytis cinerea) | Activity (Aedes aegypti) | inhibition zone (IZ) (Beauveria bassiana) | pIC50 (Caco-2 [4]) | inhibition zone (IZ) (Bacillus cereus) | Activity (Drosophila melanogaster) | pIC50 (MCF7 [5]) | inhibition zone (IZ) (Escherichia coli) |
| --- | --- | --- | --- | --- | --- | --- | --- | --- | --- | --- | --- | --- |
| CC[C@H](C)C[C@H](C)[C@H]1OC(=O)[C@H](Cc2ccccc2)NC(=O)/C(C)=C/[C@H](C)[C@@H](O)/C(C)=C/[C@H](C)[C@H](O)/C(C)=C\[C@@H]1C [METACRIDAMIDE B] | inactive | inactive | 4.74 |  |  |  |  |  |  |  |  |  |
| CC[C@H](C)C[C@H](C)[C@H]1OC(=O)[C@H](Cc2ccccc2)NC(=O)/C(C)=C/[C@H](C)[C@@H](O)/C(C)=C/[C@H](C)[C@H](OC(C)=O)/C(C)=C/[C@@H]1C [METACRIDAMIDE A] |  |  | 4.97 | inactive | inactive | inactive | inactive | 5.21 | inactive | inactive | 4.96 | inactive |
